Screening data deposited in PubChem by The Scripps Research Institute Molecular Screening Center.
Sampled rows, rich in hits. Any-hit rate of the full collection: about 1.9%.
NPY Y2 blocker = antagonists of human neuropeptide Y receptor Y2. NPY-Y2 expressing cells, antagonist mode. AID 793. P49146. inhibition, % at 2.7 µM. 140,000 compounds, 0.99% hits; in the data active means inhibition above about 17%
Target sequence (P49146 whole entry, looked up): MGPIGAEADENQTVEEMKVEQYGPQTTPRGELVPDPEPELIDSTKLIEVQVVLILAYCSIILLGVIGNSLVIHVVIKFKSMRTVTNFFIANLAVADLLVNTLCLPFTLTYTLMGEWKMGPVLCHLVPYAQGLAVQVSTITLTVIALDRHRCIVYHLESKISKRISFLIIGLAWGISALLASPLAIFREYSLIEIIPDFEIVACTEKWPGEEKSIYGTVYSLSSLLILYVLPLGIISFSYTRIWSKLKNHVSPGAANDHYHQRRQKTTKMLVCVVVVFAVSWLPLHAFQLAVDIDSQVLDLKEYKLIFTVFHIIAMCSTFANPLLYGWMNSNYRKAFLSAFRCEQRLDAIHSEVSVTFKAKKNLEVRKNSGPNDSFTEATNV
NPY1 pot ag = human NPY-Y1 potentiation or agonism, primary screen; P25929; 220,000 compounds, 0.37% hits; activation, % at 3.6 µM; AID 1304; NPY-Y1 expressing cells, potentiator/agonist activation; in the data active means activation above about 33%, passing the limit was not always enough;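 further: cells stimulated with NPY at EC10 then isoproterenol at EC100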
NPY-Y2 PAM-ag = human NPY-Y2 potentiation or agonism, primary screen; P49146; cells expressing NPY-Y2, potentiator/agonist read-out; activation, % at 3.6 µM; 220,000 compounds, 0.45% hits; in the data active means activation above about 27%;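 further: cells stimulated with NPY near EC25 plus isoproterenol at EC100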
NPY-Y1 antag = blocks the human neuropeptide Y Y1 receptor; inhibition, % at 3.6 µM; HEK293-CNG Y1 cells, membrane potential fluorescence; NPY at EC95, then isoproterenol; 200,000 compounds, 1% hits; P25929;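 active means inhibition above the campaign mean inhibition of all tested compounds plus 3 SD, cut at about 20% in these data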
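Test system: HEK293 cells co-expressing NPY Y1 receptor and cyclic-nucleotide gated channel; Also added: NPY (25 nM), isoproterenol (1 µM), Ro 20-1724 (25 µM); Compound dosing: one concentration, 3.6 µM, in 0.4% DMSO; Timing: dye 3 h, compound 60 min room temperature, stimulation 45 min; Technique: Membrane-potential fluorescent dye readout.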
Large screens that a line does not name were inactive.

CCN1C(=O)[C@H]2[C@H]3[C@H](O)[C@H](O)C/C(=N\OC[C@@H](C)[C@H](OCc4ccccc4)C(C)C)[C@@H]3CC[C@H]2C1=O	none
c1ccc2c(c1)OC(CCCN1CCCCC1)c1ccccc1S2 (stereo not given)	NPY Y2 blocker 17, NPY-Y1 antag 40
O=C(COc1ccccc1)Nc1ccc(OC(F)(F)C(F)F)c(NC(=O)COc2ccccc2)c1	NPY Y2 blocker 34, NPY-Y1 antag 25
COc1cc(C2=NOC(C(=O)NCc3cccs3)C2)cc(OC)c1OC (stereo not given)	none
O=C(COC(=O)CNS(=O)(=O)c1ccc(F)c(F)c1F)Nc1ccc(OC(F)F)cc1	none
CC1=CCC2C(=O)N(c3ccc(C)cc3)C(=O)C2C1 (stereo not given)	none
C=CCc1ccccc1OCC(O)CN1CCN(c2ccccc2OC)CC1 (stereo not given)	NPY1 pot ag 112, NPY-Y2 PAM-ag 102
O=C(NCCN1C(=O)S/C(=C\c2cccs2)C1=O)c1ccc(=O)[nH]c1	none
Cc1ccccc1/C=N/NC(=O)Cn1cnc([N+](=O)[O-])n1	NPY1 pot ag 111
O=[N+]([O-])c1ccc(NCCNS(=O)(=O)c2ccccc2)c(C(F)(F)F)c1	none
C(=C\c1ccccc1)/CSc1nnc(-c2cnccn2)n1Cc1ccco1	NPY Y2 blocker 22
CCCN(c1ccc(C(C)C)cc1)S(=O)(=O)c1c(C)noc1C	NPY Y2 blocker 28, NPY-Y1 antag 22
C=CCc1ccccc1OCC(CN1CCCCC1)OC(C)=O (stereo not given)	NPY1 pot ag 112, NPY-Y2 PAM-ag 104
CCC(C)OC(=O)C[N+](C)(C)CCOC1CC2CCC1(C)C2(C)C (stereo not given)	NPY-Y1 antag 21 (no result: NPY Y2 blocker)
CCN(CC)CCCNC(=O)C1CCN(C(=O)c2cc3sccc3n2Cc2ccc(F)cc2)CC1	NPY1 pot ag 64, NPY-Y2 PAM-ag 100
Fc1ccccc1CSc1nnc(-c2cnccn2)n1Cc1ccco1	none
COC(=O)CNC(=O)c1cccc(F)c1	none
NC1=C(O)C(=O)C(c2ccccc2)O1 (stereo not given)	none (no result: NPY Y2 blocker, NPY-Y1 antag)
COc1ccc(CNC(=O)C2CC(c3ccc(F)cc3)=NO2)cc1 (stereo not given)	none
CCN(CC)CC(=O)Nc1sc(C)c(C)c1C(=O)c1ccc(C)cc1	none (no result: NPY Y2 blocker)
COc1ccc2oc(=O)c(/C(C)=N/Nc3ccccc3)cc2c1	none (no result: NPY Y2 blocker)
CCCCCC(=O)Nc1ccccc1N1CCOCC1	none
Cc1ccc2nc(-c3cccnc3)c(Nc3ccccc3C)n2c1	NPY1 pot ag 46, NPY-Y2 PAM-ag 41 (no result: NPY Y2 blocker)
COC(=O)COc1cccc(NS(=O)(=O)c2cccc([N+](=O)[O-])c2)c1	none (no result: NPY Y2 blocker)
O=C(NC1CCCC1)C(c1ccsc1)N(Cc1ccco1)C(=O)Cc1cccs1 (stereo not given)	NPY Y2 blocker 38, NPY-Y1 antag 62
COc1ccc(OC)c(NC(=O)C(=O)NNC(=O)C23CC4CC(CC(C4)C2)C3)c1	none (no result: NPY Y2 blocker, NPY-Y1 antag)
COc1ccccc1-c1ccc(SCC(=O)NCCc2ccccc2)nn1	none (no result: NPY Y2 blocker)
Cc1cc(C(=O)CSc2nc3ccccc3c(=O)[nH]2)c(C)n1CC1CCCO1 (stereo not given)	none (no result: NPY Y2 blocker)
CCOC1(c2ccccc2)OC(=O)c2ccccc21 (stereo not given)	none
O=C(O)[C@H]1CCCC[C@H]1C(=O)Nc1ccc(Nc2ccccc2)cc1	NPY1 pot ag 49, NPY-Y2 PAM-ag 34
O=C(O)c1ccc(Cn2c(SCc3cc(=O)n4cc(Br)ccc4n3)nc3ccsc3c2=O)cc1	none (no result: NPY Y2 blocker)
Cc1nc(N2CCOCC2)c2oc3ccccc3c2n1	none
OC(COc1ccccc1Cl)CN1CCN(CC(O)COc2ccccc2Cl)CC1 (stereo not given)	NPY1 pot ag 86, NPY-Y2 PAM-ag 48
O=C(CSc1ncnc2scc(-c3ccccc3)c12)N1CCN(c2ccccc2F)CC1	NPY Y2 blocker 30, NPY-Y1 antag 33
COc1ccc(OC)c2sc(N(CCN(C)C)C(=O)c3cc(Cl)sc3Cl)nc12	NPY1 pot ag 90, NPY-Y2 PAM-ag 79 (no result: NPY Y2 blocker)
c1ccc2c(c1)CCN(c1nc(CN3CCOCC3)nc3sc4c(c13)CCCC4)C2	NPY Y2 blocker 23, NPY-Y1 antag 23
COc1ccccc1N1CCN(CC(O)COc2ccc3c(c2)OCO3)CC1 (stereo not given)	none (no result: NPY Y2 blocker)
CC(=O)c1cc(CC(=O)N2CCc3c([nH]c4ccccc34)C2c2ccccn2)cs1 (stereo not given)	NPY-Y1 antag 22 (no result: NPY Y2 blocker)
O=C(NCc1cccnc1)/C(=C\c1ccc(-c2ccc(Cl)c(Cl)c2)o1)S(=O)(=O)c1ccccc1	NPY Y2 blocker 17, NPY-Y1 antag 24
CCS(=O)(=O)Nc1ccc2[nH]c(=O)[nH]c2c1	none (no result: NPY Y2 blocker)
CNC(=S)NNC(=O)c1cccc(N(C)C)c1	none (no result: NPY Y2 blocker)
Cc1ccc(C(=O)C[n+]2cc(-c3ccc(C)cc3)n3c2CCCCC3)cc1	NPY Y2 blocker 32, NPY-Y1 antag 79
CCc1nc2ccc(C)cc2c(C(=O)NC2CCCCC2C)c1C (stereo not given)	NPY Y2 blocker 30, NPY-Y1 antag 64
Cc1cc(S(=O)(=O)N2CCCC(C(=O)Nc3ccc(C(=O)O)cc3)C2)ccc1Cl (stereo not given)	none (no result: NPY Y2 blocker)
COc1ccc(C(CCNC(C)c2ccccc2)C(C)C)cc1 (stereo not given)	none (no result: NPY Y2 blocker, NPY-Y1 antag)
CCOc1cccc2sc(N(CCCN(C)C)C(=O)c3ccc(S(=O)(=O)N(C)c4ccccc4)cc3)nc12	NPY-Y1 antag 21 (no result: NPY Y2 blocker)
CC1(C)CC(=O)C2=C(C1)OC1=C(C2)C(=O)CC(C)(C)C1	none
COc1ccc2nc(Nc3nc(C)c(C(C)=O)s3)sc2c1	NPY1 pot ag 41, NPY-Y2 PAM-ag 34
OC(CSc1ccccc1Cl)CN1CCN(c2ccccc2F)CC1 (stereo not given)	none
COc1ccc(/C=C/C(=O)c2ccc3c4c(cccc24)CC3)cc1OC	none
COC(=O)C(Cc1ccc(O)cc1)NC(=O)C12CC3CC(CC(C3)C1)C2 (stereo not given)	NPY1 pot ag 51, NPY-Y2 PAM-ag 63 (no result: NPY Y2 blocker)
COC(=O)CSc1nnc(-c2ccc(S(=O)(=O)N3CCCCC3)cc2)o1	NPY1 pot ag 63, NPY-Y2 PAM-ag 42
O=C(NCCCn1ccnc1)c1cc([N+](=O)[O-])cc([N+](=O)[O-])c1	NPY1 pot ag 61, NPY-Y2 PAM-ag 78
O=C(Nc1cc(C(=O)N2CCCC2)ccc1N1CCCC1)c1ccccc1F	NPY1 pot ag 44, NPY-Y2 PAM-ag 39
COC(=O)c1ccc(C(C(=O)NC2CCCCC2)N(CCc2ccccc2)C(=O)Cc2cccs2)cc1 (stereo not given)	none
CCNc1c(NCC)c(=O)c1=O	none (no result: NPY Y2 blocker, NPY-Y1 antag)
Cc1ccc(SCc2[nH]nc3c2C(c2ccco2)C(C#N)=C(N)O3)cc1 (stereo not given)	NPY Y2 blocker 127, NPY-Y1 antag 106
Fc1ccc(C(c2nnnn2C2CCCC2)N2CCc3ccccc32)cc1 (stereo not given)	none
CCOc1cc(C(=S)N2CCOCC2)ccc1OS(=O)(=O)c1ccccc1[N+](=O)[O-]	none
CC(C)COC(=O)Nc1nnc(SCCOc2ccccc2)s1	NPY-Y1 antag 29
Cc1ccc2c(c1)c1c(n2CC(O)CNC(C)(C)C)CCCC1 (stereo not given)	NPY-Y2 PAM-ag 41
